# In ChEMBL document CHEMBL3091449, “Synthesis and antimicrobial profile of N-substituted imidazolium oximes and their monoquaternary salts against multidrug resistant bacteria” (2013):
# Tests used:
# [1] = test system: Enterococcus faecalis; test: Antibacterial activity against Enterococcus faecalis ATCC 29212 after 18 to 24 hrs by two-fold broth microdilution assay; format: functional
# Procedure, shortened: (§1)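 CLSI two-fold broth microdilution was used. Compounds were dissolved in DMSO, brought to 10 mg/mL in medium, then serially diluted in Mueller Hinton broth over 400–0.09 µg/mL. Overnight MHB cultures were diluted to 10^6 CFU/mL, and 10 µL was added per well. Plates were incubated 18–24 h at 37 °C, then 0.2 mg/mL INT was added for 30 min at 37 °C. MIC was the lowest concentration with no visible growth or pink colour, triplicate.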
# [2] = test system: Clostridium perfringens; test: Antibacterial activity against Clostridium perfringens FNSST 4999 after 18 to 24 hrs by two-fold broth microdilution assay; format: functional
# Procedure, shortened: (§2)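 CLSI two-fold broth microdilution. Compounds dissolved in DMSO, 10 mg/mL stock, serially diluted to 400–0.09 µg/mL in Mueller Hinton broth. Wells inoculated with 10^6 CFU/mL bacteria and incubated 18–24 h at 37 °C. 0.2 mg/mL INT added for 30 min. MIC taken as the lowest concentration with no visible growth or pink colour. Triplicate.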
# [3] = test system: Klebsiella pneumoniae; test: Antibacterial activity against Klebsiella pneumoniae FNSST 011 assessed as diameter of zone of inhibition at 15 ug/disc after 24 hrs by disc diffusion method; format: functional, organism-based
# Procedure, shortened: (§3)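 Gentamicin 15 µg disc run as positive control in CLSI disc diffusion. Lawn of 100 µL of 10^6 cfu/mL bacteria on Mueller Hinton agar, incubated 24 h at 37 °C. Zone diameter measured in mm including the 6 mm disc, triplicate, mean ± SE.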
# [4] = test system: Enterobacter cloacae; test: Antibacterial activity against TEM-1/CTX-M-15 expressing Enterobacter cloacae isolate 62 after 18 to 24 hrs by two-fold broth microdilution assay; format: functional
# [5] = test system: Enterococcus faecalis; test: Antibacterial activity against Enterococcus faecalis ATCC 29212 assessed as diameter of zone of inhibition at 15 ug/disc after 24 hrs by disc diffusion method; format: functional, organism-based; procedure, shortened: as §3
# [6] = test system: Aeromonas hydrophila; test: Antibacterial activity against Aeromonas hydrophila FNSST 014 assessed as diameter of zone of inhibition at 15 ug/disc after 24 hrs by disc diffusion method; format: functional, organism-based; procedure, shortened: as §3
# [7] = test system: Pseudomonas aeruginosa; test: Antibacterial activity against Pseudomonas aeruginosa FNSST 982 assessed as diameter of zone of inhibition at 15 ug/disc after 24 hrs by disc diffusion method; format: functional, organism-based; procedure, shortened: as §3
# [8] = test system: Klebsiella pneumoniae; test: Antibacterial activity against TEM-1/SHV-12 expressing Klebsiella pneumoniae isolate 303 after 18 to 24 hrs by two-fold broth microdilution assay; format: functional; procedure, shortened: as §1
# [9] = test system: Escherichia coli; test: Antibacterial activity against […] expressing Escherichia coli isolate 4024 after 18 to 24 hrs by two-fold broth microdilution assay; format: functional; procedure, shortened: as §2
# [10] = test system: Enterobacter cloacae; test: Antibacterial activity against CTX-15 expressing Enterobacter cloacae isolate 51 after 18 to 24 hrs by two-fold broth microdilution assay; format: functional
# [11] = test system: Escherichia coli; test: Antibacterial activity against Escherichia coli FNSST 982 assessed as diameter of zone of inhibition at 15 ug/disc after 24 hrs by disc diffusion method; format: functional, organism-based; procedure, shortened: as §3
# [12] = test system: Escherichia coli; test: Antibacterial activity against TEM-1/SHV-12 expressing Escherichia coli isolate 237 after 18 to 24 hrs by two-fold broth microdilution assay; format: functional; procedure, shortened: as §2
# [13] = test system: Aeromonas hydrophila; test: Antibacterial activity against TEM-1/SHV-12 expressing Aeromonas hydrophila isolate 268 after 18 to 24 hrs by two-fold broth microdilution assay; format: functional; procedure, shortened: as §1
# [14] = test system: Aeromonas caviae; test: Antibacterial activity against […] expressing Aeromonas caviae isolate 258 after 18 to 24 hrs by two-fold broth microdilution assay; format: functional; procedure, shortened: as §1
# [15] = test system: Staphylococcus aureus; test: Antibacterial activity against Staphylococcus aureus ATCC 25923 after 18 to 24 hrs by two-fold broth microdilution assay; format: functional; procedure, shortened: as §1
# [16] = test system: Enterobacter cloacae; test: Antibacterial activity against TEM-1/SHV-12 expressing Enterobacter cloacae isolate 306 after 18 to 24 hrs by two-fold broth microdilution assay; format: functional
# [17] = test system: Clostridium perfringens; test: Antibacterial activity against Clostridium perfringens FNSST 4999 assessed as diameter of zone of inhibition at 15 ug/disc after 24 hrs by disc diffusion method; format: functional, organism-based; procedure, shortened: as §3
# [18] = test system: Kluyvera intermedia; test: Antibacterial activity against TEM-1/SHV-12/[…] expressing Enterobacter intermedius isolate 243 after 18 to 24 hrs by two-fold broth microdilution assay; format: functional; procedure, shortened: as §1
# [19] = test system: Staphylococcus aureus; test: Antibacterial activity against Staphylococcus aureus ATCC 25923 assessed as diameter of zone of inhibition at 15 ug/disc after 24 hrs by disc diffusion method; format: functional, organism-based; procedure, shortened: as §3
# [20] = test system: Escherichia coli; test: Antibacterial activity against Escherichia coli FNSST 982 after 18 to 24 hrs by two-fold broth microdilution assay; format: functional; procedure, shortened: as §1
# [21] = test system: Acinetobacter baumannii; test: Antibacterial activity against SIM-1 expressing Acinetobacter baumannii isolate 170 after 18 to 24 hrs by two-fold broth microdilution assay; format: functional; procedure, shortened: as §2
# [22] = test system: Escherichia coli; test: Antibacterial activity against […] expressing Escherichia coli isolate 235 after 18 to 24 hrs by two-fold broth microdilution assay; format: functional; procedure, shortened: as §2
# [23] = test system: Aeromonas hydrophila; test: Antibacterial activity against Aeromonas hydrophila FNSST 014 after 18 to 24 hrs by two-fold broth microdilution assay; format: functional; procedure, shortened: as §1
# [24] = test system: Bacillus cereus; test: Antibacterial activity against Bacillus cereus ATCC 11778 after 18 to 24 hrs by two-fold broth microdilution assay; format: functional; procedure, shortened: as §1
# [25] = test system: Aeromonas caviae; test: Antibacterial activity against TEM-1/CTX-M-15 expressing Aeromonas caviae isolate 260 after 18 to 24 hrs by two-fold broth microdilution assay; format: functional; procedure, shortened: as §1
# [26] = test system: Pseudomonas aeruginosa; test: Antibacterial activity against Pseudomonas aeruginosa FNSST 982 after 18 to 24 hrs by two-fold broth microdilution assay; format: functional; procedure, shortened: as §1
# [27] = test system: Stenotrophomonas maltophilia; test: Antibacterial activity against […] expressing Stenotrophomonas maltophilia isolate 125 after 18 to 24 hrs by two-fold broth microdilution assay; format: functional; procedure, shortened: as §1
# [28] = test system: Bacillus cereus; test: Antibacterial activity against Bacillus cereus ATCC 11778 assessed as diameter of zone of inhibition at 15 ug/disc after 24 hrs by disc diffusion method; format: functional, organism-based; procedure, shortened: as §3
# [29] = test system: Pseudomonas aeruginosa; test: Antibacterial activity against GIM-1 expressing Pseudomonas aeruginosa isolate 197 after 18 to 24 hrs by two-fold broth microdilution assay; format: functional; procedure, shortened: as §1
# [30] = test system: Klebsiella pneumoniae; test: Antibacterial activity against Klebsiella pneumoniae FNSST 011 after 18 to 24 hrs by two-fold broth microdilution assay; format: functional; procedure, shortened: as §1
sequence,measurement,setting,value
GENTAMICIN,MIC,[1],4 µg/mL
same,MIC,[2],0.5 µg/mL
same,inhibition zone (IZ),[3],18.2 mm
same,MIC,[4],4 µg/mL
same,inhibition zone (IZ),[5],14.6 mm
same,inhibition zone (IZ),[6],12.6 mm
same,inhibition zone (IZ),[7],9.2 mm
same,MIC,[8],32 µg/mL
same,MIC,[9],64 µg/mL
same,MIC,[10],128 µg/mL
same,inhibition zone (IZ),[11],11.5 mm
same,MIC,[12],8 µg/mL
same,MIC,[13],4 µg/mL
same,MIC,[14],12.8 µg/mL
same,MIC,[15],1 µg/mL
same,MIC,[16],256 µg/mL
same,inhibition zone (IZ),[17],21.7 mm
same,MIC,[18],2 µg/mL
same,inhibition zone (IZ),[19],23.9 mm
same,MIC,[20],32 µg/mL
same,MIC,[21],16 µg/mL
same,MIC,[22],16 µg/mL
same,MIC,[23],8 µg/mL
same,MIC,[24],4 µg/mL
same,MIC,[25],32 µg/mL
same,MIC,[26],64 µg/mL
same,MIC,[27],2 µg/mL
same,inhibition zone (IZ),[28],18.2 mm
same,MIC,[29],> 8 µg/mL
same,MIC,[30],8 µg/mL
